Measurements pooled from the literature.
Each line is one published result; the experiments were not run side by side.

For `Cc1cc(C)nc(Nc2ncc(C(=O)NCCc3c(C)[nH]c4ccccc34)cn2)c1`, the microsomal CLint was 185 µL/min/mg (metabolic stability; rat, liver microsomes; 1 µM).
For `NC(=O)[C@@H]1CC(F)(F)CN1C(=O)c1ccc(N2CC(F)(F)C2)c(OCC2CC2)n1`, the hepatocyte CLint was 14 µL/min/10⁶ cells (metabolic stability; human, hepatocytes).
`COc1ccnc(C(=O)N[C@H]2COC(=O)[C@H](Cc3ccccc3)[C@@H](OC(=O)C(C)C)[C@H](C)OC2=O)c1OCOC(=O)C(C)C` has an LD50 of over 2000 mg/kg (rat; oral).
`Cc1c(C(=O)Nc2ccc(OC(F)(F)F)cc2)nc(-c2ccc(Cl)cc2Cl)n1-c1ccc(OS(=O)(=O)CCC(F)(F)F)cc1` gave a logD of over 4 (shake flask; aqueous buffer; pH 7.4).
`Nc1nc2[nH]cc(CCc3ccc(C(=O)N[C@@H](CCC(=O)O)C(=O)O)cc3)c2c(=O)[nH]1` has a clearance of 81.7 mL/min (human, plasma; intravenous, 500 mg/m², patients).
With `C=CCNc1c(O)cc2c(O)c1C[C@@H](C)C[C@H](OC)[C@H](O)[C@@H](C)/C=C(\C)[C@H](OC(N)=O)[C@@H](OC)/C=C\C=C(/C)C(=O)N2` the clearance was 1630 mL/min (human, plasma; intravenous, 400 mg/m², patients, infusion).
`NCCCNCCCCNCCCNc1cc2nc(-c3ccccc3Cl)[nH]c(=O)c2cc1F` gave an LD50 of over 1000 mg/kg (male Sprague-Dawley rat; oral).
The hepatocyte CLint of `C[C@H]1COCCN1c1nc(NCc2cccnc2C(F)(F)F)c2cccnc2n1` is reported as 5 µL/min/10⁶ cells (metabolic stability; rat, hepatocytes).
`N=c1c2c(-c3ccccc3)c(-c3ccccc3)n(Cc3ccccc3)c2ncn1[C@H]1CC[C@H](O)CC1` has a scaled CLint of 19 mL/min/kg (metabolic stability; Sprague-Dawley rat, hepatocytes; 1 µM).
